# Bioassay records (PubChem)
# Sampled rows, rich in hits. Any-hit rate of the full collection: about 1.3%.
# G6PDH counter – L. mesenteroides G6PDH inhibition counter-screen | Purified L. mesenteroides G6PDH, diaphorase/resazurin coupled fluorescence, 45 min | inhibition, % at 5 µM | hit rate 0.12% among 200,000 | AID 1020; in the data active means inhibition above about 50%
# HKDC1 inh – blocks human hexokinase HKDC1 activity | recombinant HKDC1, G6PDH/diaphorase resazurin coupled fluorescence | inhibition, % at 20 µM | hit rate 0.16% among 340,000 | AID 493160 | Q2TB90;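 active means inhibition above about 35% when tested at 20 µM, limit read from the data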;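 further: plate controls were DMSO wells with enzyme for no effect and DMSO wells lacking enzyme for full effect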
# Target sequence (Q2TB90 whole entry, looked up): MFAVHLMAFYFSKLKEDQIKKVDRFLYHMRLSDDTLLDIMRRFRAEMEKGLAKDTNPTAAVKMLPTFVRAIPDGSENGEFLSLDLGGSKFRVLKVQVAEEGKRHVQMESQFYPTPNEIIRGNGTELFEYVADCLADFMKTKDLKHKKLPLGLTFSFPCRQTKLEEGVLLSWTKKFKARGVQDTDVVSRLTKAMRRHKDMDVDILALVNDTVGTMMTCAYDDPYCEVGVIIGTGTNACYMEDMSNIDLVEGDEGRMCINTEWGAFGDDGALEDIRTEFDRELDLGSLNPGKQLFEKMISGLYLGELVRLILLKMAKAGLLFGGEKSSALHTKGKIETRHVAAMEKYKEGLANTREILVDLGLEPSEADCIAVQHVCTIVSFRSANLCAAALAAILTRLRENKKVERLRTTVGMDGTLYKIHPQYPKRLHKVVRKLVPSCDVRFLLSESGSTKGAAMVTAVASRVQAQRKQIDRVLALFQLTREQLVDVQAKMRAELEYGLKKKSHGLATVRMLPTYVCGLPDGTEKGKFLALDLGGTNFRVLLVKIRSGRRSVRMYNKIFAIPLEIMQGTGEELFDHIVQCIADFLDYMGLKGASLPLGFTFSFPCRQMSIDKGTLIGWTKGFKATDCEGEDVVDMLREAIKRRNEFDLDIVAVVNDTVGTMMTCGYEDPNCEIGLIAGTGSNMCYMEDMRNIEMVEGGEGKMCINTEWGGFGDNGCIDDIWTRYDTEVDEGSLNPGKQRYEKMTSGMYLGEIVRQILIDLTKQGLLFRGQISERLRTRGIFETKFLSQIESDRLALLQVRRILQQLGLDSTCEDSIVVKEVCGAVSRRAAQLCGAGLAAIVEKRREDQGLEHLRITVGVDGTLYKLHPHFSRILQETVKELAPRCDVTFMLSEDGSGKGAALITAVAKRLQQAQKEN
#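 Test system: Recombinant HKDC1 (HK5) hexokinase enzyme, produced in-house | Input: HKDC1 at 5 µg/mL | Buffer or medium: Tris pH 8.0 buffer with MgCl2, Tween-20, BSA, BME | Schedule: 90 min reaction incubation at room temperature, dark | Technique: Resazurin-to-resorufin fluorescence via G6PDH and diaphorase coupling, 525/613 nm | Controls: DMSO wells with and without enzyme mix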
# PfGluPho inh – PfG6PD (Plasmodium falciparum) enzyme inhibition. PfGluPho enzyme, NADPH resazurin-diaphorase fluorescence. inhibition, % at 20 µM. hit rate 0.78% among 350,000. AID 504690;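 active means inhibition reaching at least a set limit at 20 µM in the primary screen, cut at about 59% in these data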;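 further: 0% = DMSO wells with substrate and 100% = DMSO wells lacking glucose-6-phosphate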
# Diaphorase inh – inhibits diaphorase or chemically oxidizes, flagging diaphorase assay artifacts; diaphorase resazurin-to-resorufin fluorescence, NADH, 16 min; bacterial (C. kluyveri) enzyme, not human; inhibition, % at 20 µM; hit rate 0.69% among 190,000;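 active means primary screen inhibition at 20 µM above a set limit, cut at about 50% in these data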;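 further: plate controls were DMSO with full reaction for no effect and wells lacking NADH for full effect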
#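 controls = No-NADH positive control and DMSO neutral control | system = Clostridium kluyveri diaphorase enzyme | timing = reaction incubation of 16 min at room temperature | signal = resorufin fluorescence 544/590 nm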
# HKDC1 act conf – HKDC1 (human) activation, single-dose confirmed | hit rate 14% among 740 | inhibition, % at 20 µM | shares compounds with HKDC1 inh | recombinant HKDC1, G6PDH/diaphorase resazurin fluorescence; active compounds read low | AID 504708;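 active means inhibition at or below a set negative limit, negative inhibition meaning the enzyme was activated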
# An asterisk follows results filed as active; x = no result shown.
SMILES,G6PDH counter,HKDC1 inh,PfGluPho inh,Diaphorase inh,others
O=Cc1ccc(F)c([B-](F)(F)F)c1,x,-4,-17,x,
CC(=O)c1c(C(C)=O)c(C)n(-c2cccc([N+](=O)[O-])c2)c1C,5,-1,-21,6,
CCOC(=O)Cn1ccc2cc(S(=O)(=O)N3CCCC3)ccc21,x,x,6,x,
C[C@@H]1O[C@@H](OC[C@H]2O[C@@H](Oc3c(-c4ccc(O)c(O)c4)oc4cc(O)cc(O)c4c3=O)[C@H](O)[C@@H](O)[C@@H]2O)[C@H](O)[C@H](O)[C@H]1O,37,0,-31,71*,
COC(=O)[C@]1(C)N[C@H](CN(C)C(=O)Nc2ccc(OC)cc2)[C@@H]2C(=O)N(Cc3ccccc3)C(=O)[C@@H]21,x,-4,4,x,
Cc1ccc(/C=N/n2c(-c3cccs3)n[nH]c2=S)cc1,3,-3,21,43,
CCc1nc2ccccc2n1Cc1ccc(OC)c(OC)c1,6,-5,6,16,
COc1cc(OC)c(-c2c3cc(O)c(=O)cc-3oc3cc(O)c(O)cc23)cc1OC,14,-7,-91,81*,
CCN(CC)S(=O)(=O)c1cc(NC(=O)C2CC(=O)N(Cc3ccccc3)C2)ccc1Cl (configuration not stated),x,4,18,x,
Cc1ccc(CC(=S)N2CCOCC2)cc1,7,-14,47,-10,
Cc1ccc(-n2c(C)cc(=O)cc2C)c(C)c1,15,-11,16,8,
Cc1cc(C)c2c(n1)SCC(=O)N2CC(=O)Nc1cccc(Cl)c1,x,-3,1,x,
Cc1ccccc1C(=O)Nc1nnc(SCC(=O)NCc2ccco2)s1,x,3,-11,x,
O=C1Nc2cc(C(=O)NCCCN3CCCC3)ccc2S/C1=C/c1ccccc1F,x,8,26,x,
Cc1cc(C(=O)COC(=O)c2ccccc2O)c(C)n1CC1CCCO1 (configuration not stated),x,-7,14,x,
O=C(NCCO)Nc1ccc2nc(-c3ccco3)c(-c3ccco3)nc2c1,31,x,x,74*,
CCCC#Cc1cnc2c(c1)C(=O)N([C@H](C)CO)C[C@@H](C)[C@H](CN(C)S(=O)(=O)c1cccc(OC)c1)O2,x,x,31,x,
COc1ccccc1C(=O)NCCN1CCN(c2ccccc2)CC1,x,-2,-9,x,
CN(C)CC1CCC/C(=C\c2ccc(OC(=O)/C=C/c3ccccc3)cc2)C1=O (configuration not stated),x,33,31,x,
O=C(CCC(=O)N1CCN(c2ccccn2)CC1)c1ccc(Cl)s1,x,3,4,x,
C/C(=N\NC(=O)c1c(C)nc2ccccn12)c1ccc(O)cc1O,x,-45,-9,x,HKDC1 act conf=-8
Cc1c(N=C2C=CC(=O)c3ccccc32)c(=O)n(-c2ccccc2)n1C,9,42*,86*,58*,HKDC1 act conf=35
COc1cc2c(C#N)c(N3CCOCC3)nc(N)c2c(N)n1,8,2,-29,22,
O=C1NN(c2cccc(Br)c2)C(=O)/C1=C/c1ccc(-c2cc([N+](=O)[O-])ccc2O)o1,x,62*,6,x,HKDC1 act conf=-13
COc1ccc([N+](=O)[O-])c(OC)c1C(=O)NC(=O)Nc1nc(C)cc(C)n1,x,-1,30,x,
SMILES,G6PDH counter,HKDC1 inh,PfGluPho inh,Diaphorase inh,others
CCc1ccc2c(c1)C(NC(C)=O)C(=O)N2CCN1CCOCC1 (configuration not stated),x,80*,20,x,HKDC1 act conf=57
O=C(NS(=O)(=O)Nc1ccc(Br)cn1)c1c[nH]c2ccccc12,x,-3,5,x,
COc1ccc(Cn2c(=S)[nH]c3ccccc3c2=O)cc1,x,0,-6,x,
Cc1ccc(-c2ccc(=O)n(CCC(=O)NCCN3CCCCC3C)n2)cc1 (configuration not stated),-9,-12,-21,8,
Cc1cccc(-n2c3nc(=O)[nH]c(=O)c-3cc3cc([N+](=O)[O-])ccc32)c1,3,42*,31,53*,HKDC1 act conf=47
CCNC(=O)C(=O)N/N=C/c1cc([N+](=O)[O-])ccc1O,28,-18,31,53*,
c1ccc2c3c([nH]c2c1)-c1[nH]ncc1CC3,17,-2,51,64*,
CC(=O)Nc1ccc(NC(=O)C(C)OC(=O)CC23CC4CC(CC(Br)(C4)C2)C3)cc1 (configuration not stated),x,1,6,x,
COc1ccc2c(c1)CCc1c(C(=O)N3CCCc4ccccc43)noc1-2,-26,38*,-13,37,HKDC1 act conf=-26
CCOC(=O)NC1(Nc2ccc(Cl)cn2)Oc2ccccc2O1,26,x,x,54*,
CC(=O)c1ccc(NC(=O)c2noc(C)c2[N+](=O)[O-])cc1,x,-6,-9,x,
O=S(=O)(Nc1cc(Sc2cccc3cccnc23)c(O)c2ccccc12)c1ccccc1,20,x,x,31,
O=C1NN(c2ccccc2)C(=O)/C1=C/c1ccc(Sc2ccc(Cl)cc2)o1,x,42*,4,x,HKDC1 act conf=10
CN1CCN(c2ccc(C(F)(F)F)cc2NC(=O)c2ccco2)CC1,x,-4,11,x,
COc1ccc(-n2c(N)c(C(=O)NCc3ccco3)c3nc4ccccc4nc32)cc1,1,10,30,54*,
N=C1/C(=C/c2coc3ccccc3c2=O)C(=O)N=C2SC(c3ccco3)=NN12,x,38*,15,x,HKDC1 act conf=-9
CC(C)C[C@@H](CNCC(=O)[C@H](CC(=O)O)NC(=O)c1[nH]cnc1C(=O)N[C@H](CN)CC(C)C)NC(=O)c1nc[nH]c1C(=O)N[C@@H](C)C(=O)O,x,5,2,x,
C=CCn1c(SCC(=O)Nc2sc3c(c2C#N)CCC(C)C3)nc2cc(C(=O)O)ccc2c1=O (configuration not stated),x,39*,-47,x,HKDC1 act conf=33
O=C(CSc1nnc(CCCN2C(=O)c3cccc4cccc(c34)C2=O)n1-c1ccccc1)N1CCCCC1,-27,37*,6,72*,HKDC1 act conf=48
Cc1nc2c(c(=O)c3ccccc3n2C)c(=O)n1-c1ccc(F)cc1,x,51*,41,x,HKDC1 act conf=53
CCOC(=O)c1cnn(C)c1NC(=O)c1ccc([N+](=O)[O-])cc1,x,-5,-3,x,
O=C(O)c1ccccc1-c1c2cc(I)c(=O)c(I)c-2oc2c(I)c(O)c(I)cc12,x,69*,-122,x,HKDC1 act conf=43
CCOc1ccc(CCNC(=O)c2ccc3c(=O)[nH]c4c(C(=O)NC(C)C)sc(=S)n4c3c2)cc1,x,41*,4,x,HKDC1 act conf=26
CC(=O)C1=C(c2cccc([N+](=O)[O-])c2)N(C(C)=O)n2c(C)nnc2S1,3,-308,-26,-3,HKDC1 act conf=-387*
COc1ccc(NC(=S)NC(=O)c2cncc(Br)c2)c(OC)c1,x,-6,18,x,
O=C(O)C(Cc1ccccc1)N1C(=O)/C(=C/C=C/c2ccco2)SC1=S (configuration not stated),x,37*,9,x,HKDC1 act conf=-2
Cc1cc(C)nc(Nc2n[nH]c(-c3ccc(C(C)(C)C)cc3)n2)n1,8,-51,-31,-6,HKDC1 act conf=-21
O=C1S/C(=C\c2ccc(N3CCOCC3)o2)C(=O)N1Cc1ccc(F)cc1,18,15,60*,26,
O=c1c2ccccc2nc2n1CCC2,3,82*,14,15,HKDC1 act conf=67
